Entries after “also recorded” stand apart in the source; their conditions may differ.
Key:
[1] = biological target: purified RyR2 (Ovis aries, UniProt A0ACI6RLQ3); experiment: Single-channel recordings of purified RyR2 in planar lipid bilayers; assay type: biochemical, sheep
[2] = system: RyR2 macromolecular complex (sheep cardiac SR); experiment: 3H-Ryanodine binding to cardiac SR vesicles
In short: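 Sheep cardiac SR vesicles (0.5mg/ml) incubated to equilibrium for 3hrs at 37°C in 20mM HEPES pH 7.4, 250mM KCl, 50µM CaCl2, 2nM 3H-ryanodine plus 13nM unlabeled ryanodine, ± test compound. Non-specific binding (200nM ryanodine, 4mM EGTA) subtracted. Quenched by rapid filtration. Ca2+-dependence run across free Ca2+ levels set with EGTA. Data as mean ± SEM.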

[3] = system: ventricular myocytes from R176Q mice; experiment: Ca2+ spark frequency; assay type: cell-based, mouse
In short: (§1)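 Isolated mouse ventricular myocytes were loaded with Fluo-4-AM (2µM) and stimulated with 100nM isoproterenol to raise spontaneous sparks. Cells were exposed to vehicle or test compound for 2hrs, then sparks were imaged by confocal microscopy and spark frequency computed. For R176Q cells, a 0.5nM–5µM dose series was fitted sigmoidally for IC50 (n=6–10 cells per group, 3 mice).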

[4] = system: WT myocytes; experiment: Ca2+ spark frequency; assay type: cell-based, mouse; conditions: 500nM
In short: as §1

[5] = system: ventricular myocytes of WT mice; experiment: Ca2+ transient amplitude induced by 1-Hz field stimulation, WT myocytes; assay type: cell-based, mouse; conditions: 500nM, vehicle 2.6 ± 0.2
[6] = system: R176Q myocytes; experiment: Ca2+ transient amplitude induced by 1-Hz field stimulation, R176Q myocytes; assay type: cell-based, mouse; conditions: 500nM, vehicle 2.4 ± 0.1
[7] = system: R176Q mice; experiment: Inducible VT by extrastimuli pacing after epinephrine and caffeine; assay type: in vivo, mouse; conditions: 2.5µg/kg i.p. 15 minutes prior to pacing, vehicle 8 of 11
In short: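 Adult (2–3-month) R176Q mice under 1.5% isoflurane in 95% O2 had surface ECG and intracardiac electrograms recorded. Epinephrine (2mg/kg) and caffeine (120mg/kg) were given i.p., then extrastimulus pacing tested VT inducibility, with or without i.p. test compound. Incidence was scored as mice with VT per group.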

[8] = system: R176Q mice; experiment: ECG parameters after injection; assay type: in vivo, mouse
In short: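 RyR2-R176Q/+ mice aged 2–3 months were anesthetised with 1.5% isoflurane in 95% O2. Six-lead surface ECG and intracardiac electrograms were recorded simultaneously, at baseline and with or without intraperitoneal test compound.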

[9] = IC50, single-channel, purified RyR2 without CaM, 25µM cis-Ca2+
[10] = −Log([IC50], M), single-channel, purified RyR2 without CaM, 25µM cis-Ca2+

Row | SMILES | IC50 [1, 9] | channel activity at concentrations above 100nM ([1]; purified RyR2 without CaM) | IC50 [1, 10] | inhibition of channel activity ([1]; purified RyR2, all concentrations tested (10nM-100µM)) | effect on equilibrium 3H-ryanodine binding ([2]; equilibrium binding, sheep cardiac SR) | reduction of CaSF compared to vehicle ([3]; 500nM) | IC50 ([3]; CaSF inhibition, 2hrs exposure) | effect on CaSF [4] | Ca2+ transient amplitude [5] | Ca2+ transient amplitude [6] | incidence of inducible VT [7] | effect on ECG parameters (RR, HR, PR, QRS, QTc) [8] | IC50 ([1]; IC50, single-channel, purified RyR2 + 100nM CaM) | IC50 ([1]; IC50, single-channel, purified RyR2 + 1μM CaM) | reduction in potency (IC50 higher) vs CaM-free purified RyR2 ([1]; cardiac SR or purified RyR2 supplemented with 100nM or 1µM CaM) | IC50 ([1]; −Log([IC50], M), single-channel, purified RyR2 + 100nM CaM) | IC50 ([1]; −Log([IC50], M), single-channel, purified RyR2 + 1μM CaM) | concentration required for inhibition of equilibrium 3H-ryanodine binding ([2]; equilibrium binding over 3 hours) | shift of the Ca2+-dependence of 3H-ryanodine binding ([2]; therapeutic concentrations)
1 | CCCCNc1ccc(C(=O)O)c(OC)c1 [Compound 2, 4-(butylamino)-2-methoxybenzoic acid] | 9.45 nM | completely inhibited | 9.55 nM |  |  |  |  |  |  |  |  |  |  |  |  |  |  |  | 
2 | CCN(CC)CCO [Compound 3, 2-(diethylamino)-ethanol, reference compound] |  |  |  | did not inhibit | no effect |  |  |  |  |  |  |  |  |  |  |  |  |  | 
3 | CCCCNc1ccc(C(=O)OCCN(CC)CC)c(OC)c1 [EL20, 2-(diethylamino)ethyl 4-(butylamino)-2-methoxybenzoate] | 8.21 nM | completely inhibited | 8.13 nM |  |  | ~ 70% | 35.4 nM | did not significantly alter | 2.7 ± 0.2 F/Fo | 2.8 ± 0.3 F/Fo | 1 of 7 and significantly reduced | did not alter any ECG parameters; also recorded: not affected | 1860 nM | 3560 nM | 200 to 1000 fold | 1860 nM | 3550 nM | > 10 µM | did not shift

Reference: publication PMC5879004 (Heart rhythm, 2017)
